In ChEMBL document CHEMBL1149261, “New constrained "molecular tongs" designed to dissociate HIV-1 protease dimer” (J Med Chem, 2004):

What was measured:
[1] = biological target: T1, Human immunodeficiency virus type 1 protease (Human immunodeficiency virus 1, UniProt Q72874); experiment: Inhibition of HIV1 protease
Outline: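 Protease activity read with fluorogenic substrate DABCYL-γ-Abu-Ser-Gln-Asn-Tyr-Pro-Ile-Val-Gln-EDANS in 100 mM sodium acetate, 1 mM EDTA, 1 M NaCl, pH 4.7, 30 °C. Substrate and inhibitor (DMSO, 3% v/v final) preincubated 3 min, then enzyme added (7.5 nM final). Fluorescence (ex 340, em 490 nm) followed 3 min. 8–10 inhibitor concentrations; IC50 fitted to %inhibition = 100[I]0/(IC50+[I]0).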

[2] = biological target: T1, Human immunodeficiency virus type 1 protease; experiment: Inhibition of dimerization of HIV1 protease
Outline: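 Zhang kinetic analysis using the same fluorogenic DABCYL/EDANS substrate assay (pH 4.7 acetate buffer, 30 °C, ex 340/em 490 nm). Initial substrate held constant; at least four protease concentrations (4.7–13.6 nM) tested at several inhibitor concentrations. Dimerization inhibition constant Kid derived from Zhang plots.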

[3] = biological target: Human immunodeficiency virus type 1 protease (Human immunodeficiency virus 1) (UniProt Q72874); experiment: Inhibition of HIV1 protease at 5.7 uM
Outline: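 Fluorogenic assay with DABCYL-γ-Abu-Ser-Gln-Asn-Tyr-Pro-Ile-Val-Gln-EDANS substrate, in 100 mM sodium acetate, 1 mM EDTA and 1 M NaCl at pH 4.7 and 30 °C, with 3% v/v DMSO final. Substrate and inhibitor were preincubated for 3 min. The reaction was started with HIV-1 protease (7.5 nM final). The fluorescence increase (ex 340/em 490 nm) was followed over 3 min and compared with a substrate-only blank to give % inhibition.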

Row | inhibition [3] [%] | SMILES | IC50 [1] [nM] | Ki [2] [nM] | Ki [1] [nM]
1 |  | CC[C@H](C)[C@H](NC(=O)CCCOc1ccc2ccc(OCCCC(=O)N[C@H](C(=O)N[C@@H](CC(C)C)C(=O)N[C@H](C(=O)OC)C(C)C)C(C)C)cc2n1)C(=O)N[C@H](C(=O)N[C@@H](CC(C)C)C(=O)OC)[C@@H](C)O | 5300 | 400 | 
2 |  | COC(=O)[C@@H](NC(=O)[C@H](CC(C)C)NC(=O)[C@@H](NC(=O)CCCOc1ccc2ccc(OCCCC(=O)N[C@@H](CCC(=O)OC(C)(C)C)C(=O)N[C@@H](CC(C)C)C(N)=O)nc2c1)C(C)C)C(C)C | 1800 | 530 | 
3 | 30 | CC[C@H](C)[C@H](NC(=O)[C@H](CCC(N)=O)NC(=O)CCCOc1ccc2ccc(OCCCC(=O)N[C@H](C(=O)N[C@@H](CC(C)C)C(=O)N[C@H](C(=O)OC)C(C)C)C(C)C)cc2n1)C(=O)N[C@H](C(N)=O)[C@@H](C)O |  |  | 
4 |  | COC(=O)[C@H](CC(N)=O)NC(=O)[C@H](CC(C)C)NC(=O)[C@@H](NC(=O)CCCOc1ccc2ccc(OCCCC(=O)N[C@H](C(=O)N[C@@H](CC(C)C)C(=O)N[C@H](C(=O)OC)C(C)C)C(C)C)cc2n1)[C@@H](C)O | 5100 | 80 | 
5 |  | COC(=O)[C@H](CC(C)C)NC(=O)[C@@H](NC(=O)CCCOc1ccc2ccc(OCCCC(=O)N[C@H](C(=O)N[C@@H](CC(C)C)C(=O)N[C@H](C(=O)OC)C(C)C)C(C)C)cc2n1)[C@@H](C)O | 1400 | 1500 | 
6 |  | COC(=O)[C@@H](NC(=O)[C@H](CC(C)C)NC(=O)[C@@H](NC(=O)CCCOc1ccc2ccc(OCCCC(=O)N[C@@H](CCC(=O)O)C(=O)N[C@@H](CC(C)C)C(N)=O)cc2c1)C(C)C)C(C)C | 2800 | 900 | 
7 | 20 | COC(=O)[C@@H](NC(=O)[C@H](CC(C)C)NC(=O)[C@@H](NC(=O)CCCOc1ccc2ccc(OCCCC(=O)N[C@@H](CCC(=O)O)C(=O)N[C@@H](CC(C)C)C(N)=O)nc2c1)C(C)C)C(C)C |  |  | 
8 |  | COC(=O)[C@H](CC(C)C)NC(=O)[C@@H](NC(=O)CCCOc1ccc2ccc(OCCCC(=O)N[C@H](C(=O)N[C@@H](CC(C)C)C(=O)N[C@H](C(=O)OC)C(C)C)C(C)C)cc2c1)[C@@H](C)O | 4000 | 1400 | 10300
9 |  | COC(=O)[C@@H](NC(=O)[C@H](CC(C)C)NC(=O)[C@@H](NC(=O)CCCOc1ccc2ccc(OCCCC(=O)N[C@@H](Cc3ccc(O)cc3)C(=O)N[C@@H](CCC(=O)OC(C)(C)C)C(=O)N[C@@H](CC(C)C)C(N)=O)cc2c1)C(C)C)C(C)C | 1100 | 230 | 
10 |  | COC(=O)[C@@H](NC(=O)[C@H](CC(C)C)NC(=O)[C@@H](NC(=O)CCCOc1ccc2ccc(OCCCC(=O)N[C@H](C(=O)N[C@@H](CC(C)C)C(=O)N[C@H](C(=O)OC)C(C)C)C(C)C)nc2c1)C(C)C)C(C)C | 1400 | 130 | 
11 |  | COC(=O)[C@@H](NC(=O)[C@H](CC(C)C)NC(=O)[C@@H](NC(=O)CCCOc1ccc2ccc(OCCCC(=O)N[C@@H](Cc3ccc(O)cc3)C(=O)N[C@@H](CCC(=O)OC(C)(C)C)C(=O)N[C@@H](CC(C)C)C(N)=O)nc2c1)C(C)C)C(C)C | 1000 | 410 | 
12 |  | COC(=O)[C@@H](NC(=O)[C@H](CC(C)C)NC(=O)[C@@H](NC(=O)CCCOc1ccc2ccc(OCCCC(=O)N[C@@H](CCC(=O)OC(C)(C)C)C(=O)N[C@@H](CC(C)C)C(N)=O)cc2c1)C(C)C)C(C)C | 1100 | 420 | 
13 |  | CC[C@H](C)[C@H](NC(=O)CCCOc1ccc2ccc(OCCCC(=O)N[C@H](C(=O)N[C@@H](CC(C)C)C(=O)N[C@H](C(=O)OC)C(C)C)C(C)C)cc2c1)C(=O)N[C@H](C(N)=O)[C@@H](C)O | 4300 | 1500 | 6200
14 |  | CC[C@H](C)[C@H](NC(=O)[C@H](CCC(N)=O)NC(=O)CCCOc1ccc2ccc(OCCCC(=O)N[C@H](C(=O)N[C@@H](CC(C)C)C(=O)N[C@H](C(=O)OC)C(C)C)C(C)C)cc2c1)C(=O)N[C@H](C(N)=O)[C@@H](C)O | 2800 | 2300 | 
15 |  | COC(=O)[C@@H](NC(=O)[C@H](CC(C)C)NC(=O)[C@@H](NC(=O)CCCOc1ccc2ccc(OCCCC(=O)N[C@H](C(=O)N[C@@H](CC(C)C)C(=O)N[C@H](C(=O)OC)C(C)C)C(C)C)cc2c1)C(C)C)C(C)C | 3500 | 560 | 
16 |  | CC[C@H](C)[C@H](NC(=O)CCCOc1ccc2ccc(OCCCC(=O)N[C@H](C(=O)N[C@@H](CC(C)C)C(=O)N[C@H](C(=O)OC)C(C)C)C(C)C)cc2n1)C(=O)N[C@H](C(N)=O)[C@@H](C)O | 1700 | 250 | 4300

Row | SMILES | inhibition [3] [%] | IC50 [1] [nM] | Ki [2] [nM] | Ki [1] [nM]
17 | CC[C@@H](C)[C@H](NC(=O)[C@@H](NC(=O)CCCOc1ccc2ccc(OCCCC(=O)N[C@H](C(=O)N[C@H](C(=O)N[C@H](C(=O)OC)C(C)C)[C@H](C)CC)[C@@H](C)O)nc2c1)[C@@H](C)O)C(=O)N[C@H](C(=O)OC)C(C)C | 45 |  | 1900 | 
